Results as given in ChEMBL document CHEMBL3739303, “Targeting the Src Homology 2 (SH2) Domain of Signal Transducer and Activator of Transcription 6 (STAT6) with Cell-Permeable, Phosphatase-Stable Phosphopeptide Mimics Potently Inhibits Tyr641 Phosphorylation and Transcriptional Activity” (J Med Chem, 2015).
Calls of active or inactive are those of the source. The rule behind the calls is not given here.

How the values were obtained:
[1] = target: Signal transducer and activator of transcription 3 (Mus musculus) (UniProt P42227); assay: Inhibition of IL6-induced STAT3 phosphorylation at S727 in CD4+ T lymphocytes isolated from C57BL/6J mouse preincubated for 2 hrs followed by activation with plate-bound anti-CD3/anti-CD28 for 15 mins by Western blot analysis
[2] = target: T1, Signal transducer and transcription activator 6 (Mus musculus) (UniProt P52633); assay: Inhibition of IL4-induced STAT6 phosphorylation at Y641 in CD4+ T lymphocytes isolated from C57BL/6J mouse preincubated for 2 hrs followed by activation with plate-bound anti-CD3/anti-CD28 and IL4 for 15 mins by Western blot analysis; type: cell-based
T1 sequence (whole entry): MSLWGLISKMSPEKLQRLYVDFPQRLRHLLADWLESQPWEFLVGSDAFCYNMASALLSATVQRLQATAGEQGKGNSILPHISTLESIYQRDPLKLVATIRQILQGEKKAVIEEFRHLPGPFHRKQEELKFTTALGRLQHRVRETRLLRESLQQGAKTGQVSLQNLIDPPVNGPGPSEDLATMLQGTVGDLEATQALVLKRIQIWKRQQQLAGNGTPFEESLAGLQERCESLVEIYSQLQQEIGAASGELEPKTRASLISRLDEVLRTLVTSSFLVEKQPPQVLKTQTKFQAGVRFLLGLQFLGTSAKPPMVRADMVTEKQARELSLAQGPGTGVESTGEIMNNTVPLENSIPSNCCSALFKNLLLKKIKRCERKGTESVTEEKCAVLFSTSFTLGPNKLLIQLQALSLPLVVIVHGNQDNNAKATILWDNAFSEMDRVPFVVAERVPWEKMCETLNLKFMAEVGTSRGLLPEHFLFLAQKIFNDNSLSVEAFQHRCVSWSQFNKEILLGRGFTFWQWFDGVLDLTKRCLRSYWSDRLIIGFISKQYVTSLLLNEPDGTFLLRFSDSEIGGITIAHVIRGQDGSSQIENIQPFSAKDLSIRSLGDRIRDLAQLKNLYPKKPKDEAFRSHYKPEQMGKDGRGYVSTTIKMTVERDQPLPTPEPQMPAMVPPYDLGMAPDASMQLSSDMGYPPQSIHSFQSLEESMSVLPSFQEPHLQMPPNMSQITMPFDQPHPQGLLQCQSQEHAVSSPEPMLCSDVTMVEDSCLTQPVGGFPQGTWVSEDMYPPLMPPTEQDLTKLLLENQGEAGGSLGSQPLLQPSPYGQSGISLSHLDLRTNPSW
Method in brief: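 CD4+ T cells from C57BL/6J mice, sorted by AutoMACS; activated 15 min with plate-bound anti-CD3 and/or anti-CD28 with IL-2, IL-6 or IL-4; lysed with protease inhibitors plus 10 mM NaF and 1 mM Na3VO4; Bradford-normalised immunoblots for pSTAT1 (Tyr701), pSTAT5 (Tyr694), pSTAT6 (Tyr641) and total STATs.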

[3] = target: T2, Signal transducer and activator of transcription 6 (Homo sapiens) (UniProt P42226); assay: Inhibition of IL4-induced STAT6 phosphorylation in human MDA-MB-468 cells at 0.1 to 5 uM incubated for 2 hrs followed by stimulation with IL4 for 1 hr by Western blot assay; type: cell-based
T2 sequence (whole entry): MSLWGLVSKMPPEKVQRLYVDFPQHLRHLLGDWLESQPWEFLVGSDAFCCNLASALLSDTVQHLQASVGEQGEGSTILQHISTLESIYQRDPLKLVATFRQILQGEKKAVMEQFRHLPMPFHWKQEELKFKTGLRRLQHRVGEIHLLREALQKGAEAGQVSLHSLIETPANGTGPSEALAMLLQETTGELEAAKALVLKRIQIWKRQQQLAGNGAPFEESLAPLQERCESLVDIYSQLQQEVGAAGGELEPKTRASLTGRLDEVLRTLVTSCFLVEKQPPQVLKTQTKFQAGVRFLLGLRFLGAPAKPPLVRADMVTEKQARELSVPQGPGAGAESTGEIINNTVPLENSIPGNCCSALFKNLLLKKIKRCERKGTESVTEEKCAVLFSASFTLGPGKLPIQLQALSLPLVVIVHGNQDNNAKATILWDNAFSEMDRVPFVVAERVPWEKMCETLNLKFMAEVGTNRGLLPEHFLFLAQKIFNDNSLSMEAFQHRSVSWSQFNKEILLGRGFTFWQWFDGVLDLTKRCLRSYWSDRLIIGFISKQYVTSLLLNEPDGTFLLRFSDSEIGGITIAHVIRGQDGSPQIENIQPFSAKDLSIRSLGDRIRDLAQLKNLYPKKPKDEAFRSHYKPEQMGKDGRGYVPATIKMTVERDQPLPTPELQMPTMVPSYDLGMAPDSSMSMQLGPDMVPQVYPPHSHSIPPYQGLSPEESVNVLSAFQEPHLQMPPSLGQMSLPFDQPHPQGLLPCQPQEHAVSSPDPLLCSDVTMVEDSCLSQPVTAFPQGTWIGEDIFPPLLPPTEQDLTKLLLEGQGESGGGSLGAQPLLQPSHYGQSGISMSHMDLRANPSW
Method in brief: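 MDA-MB-468 breast cancer cells serum-starved, treated with prodrugs, then IL-4 stimulated; pSTAT6 read by Western blot.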

[4] = target: T2, Signal transducer and activator of transcription 6 (Homo sapiens); assay: Inhibition of IL4-stimulated STAT6 phosphorylation at tyrosine 641 in human Beas-2B cells at 0.025 to 5 uM incubated for 2 hrs followed by stimulation with IL4 for 1 hr by Western blot assay; type: cell-based
Method in brief: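 Beas-2B seeded at 3.0 × 10^5 cells/well the day before; prodrugs from DMSO stocks added to final concentrations for 2 h, then IL-4 (2 ng/mL) for 1 h. PBS-washed cells lysed with PMSF, protein by modified Lowry; blots blocked in 3% BSA/TBST, probed for pSTAT6 (Tyr641), stripped and reprobed for total STAT6; ECL on X-ray film.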

[5] = Cytotoxicity against human BEAS2B cells assessed as cell viability after 72 hrs by MTS assay; type: cell-based; details: beas-2b
Method in brief: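 Beas-2B seeded at 2000 cells/well; 10 mM DMSO stocks serially diluted in DMSO and equal amounts added to cultures; 72 h at 37 °C; medium replaced by 1:5 MTS/PBS, 1 h further incubation; viable cells read as optical density at 490 nm.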

[6] = target: T2, Signal transducer and activator of transcription 6 (Homo sapiens); assay: Inhibition of IL-13-stimulated STAT6 SH2 domain phosphorylation in human Beas-2B cells assessed as inhibition of CCL26 mRNA expression at 100 nM preincubated for 2 hrs followed by stimulation with IL-13 for 24 hrs by RT-PCR analysis relative to control
[7] = target: RAC-alpha serine/threonine-protein kinase (Homo sapiens) (UniProt P31749); assay: Inhibition of EGF-induced AKT phosphorylation at S473 in human MDA-MB-468 cells at 5 uM incubated for 2 hrs followed by stimulation with EGF for 1 hr by Western blot assay; type: cell-based
Chain of RAC-alpha serine/threonine-protein kinase (Homo sapiens) (P31749 whole entry): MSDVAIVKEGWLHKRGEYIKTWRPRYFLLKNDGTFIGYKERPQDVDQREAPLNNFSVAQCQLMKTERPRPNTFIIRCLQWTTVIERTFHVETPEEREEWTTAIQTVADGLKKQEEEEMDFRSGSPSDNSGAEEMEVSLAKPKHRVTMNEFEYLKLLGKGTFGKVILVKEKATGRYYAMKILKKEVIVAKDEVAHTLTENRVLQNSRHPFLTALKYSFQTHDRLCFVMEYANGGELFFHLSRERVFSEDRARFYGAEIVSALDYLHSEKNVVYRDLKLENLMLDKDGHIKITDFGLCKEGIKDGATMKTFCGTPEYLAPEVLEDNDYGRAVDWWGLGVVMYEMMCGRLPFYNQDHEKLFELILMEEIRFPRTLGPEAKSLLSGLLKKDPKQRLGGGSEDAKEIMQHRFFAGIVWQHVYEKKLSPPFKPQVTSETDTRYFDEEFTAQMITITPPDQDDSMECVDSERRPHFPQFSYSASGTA

Chain of Signal transducer and activator of transcription 3 (Mus musculus) (P42227 whole entry): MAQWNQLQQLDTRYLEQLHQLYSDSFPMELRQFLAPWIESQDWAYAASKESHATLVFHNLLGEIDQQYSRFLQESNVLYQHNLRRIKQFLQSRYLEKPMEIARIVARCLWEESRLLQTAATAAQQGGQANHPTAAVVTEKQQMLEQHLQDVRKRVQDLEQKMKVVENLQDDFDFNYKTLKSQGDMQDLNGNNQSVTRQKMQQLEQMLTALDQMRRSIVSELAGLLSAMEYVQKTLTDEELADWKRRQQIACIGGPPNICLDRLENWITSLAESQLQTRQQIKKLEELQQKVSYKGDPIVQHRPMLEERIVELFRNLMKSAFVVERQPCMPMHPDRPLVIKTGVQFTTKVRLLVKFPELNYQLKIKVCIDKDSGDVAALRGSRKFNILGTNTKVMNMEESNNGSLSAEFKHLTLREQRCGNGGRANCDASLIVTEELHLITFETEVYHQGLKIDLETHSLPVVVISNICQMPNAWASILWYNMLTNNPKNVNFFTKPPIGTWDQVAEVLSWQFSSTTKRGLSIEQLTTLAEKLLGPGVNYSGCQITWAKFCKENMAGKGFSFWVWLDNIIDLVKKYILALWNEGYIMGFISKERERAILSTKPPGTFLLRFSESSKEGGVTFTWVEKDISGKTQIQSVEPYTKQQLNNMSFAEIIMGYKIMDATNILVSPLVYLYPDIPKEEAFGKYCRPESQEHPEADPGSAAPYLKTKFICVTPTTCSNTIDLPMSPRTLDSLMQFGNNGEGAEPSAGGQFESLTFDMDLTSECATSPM

Q: What does the source list for `C/C(=C\C(=O)N[C@H](C(=O)N1CCC[C@H]1C(=O)N(C)c1ccccc1)C(C)(C)C)c1ccc(C(F)(F)P(=O)(OCOC(=O)C(C)(C)C)OCOC(=O)C(C)(C)C)cc1`?
A: inhibition [1]: inactive; inhibition [2]: Active; inhibition [3]: Active; inhibition [4]: Active; Activity [5]: Non-toxic; inhibition [6]: > 50%; inhibition [7]: Active
